Rows were chosen to be rich in hits. Some 3.3% of all compounds tested hit in one or more screens of this group.
ABCB1 inh – ABCB1 efflux pump inhibitors, primary screen, cell-based, multiplex, flow cytometry, ABCG2 counter-screen; ATP-dependent translocase ABCB1 (Homo sapiens), P08183; CCRF-Adr cells, JC-1 efflux; inhibition, % at 6.6 µM; 0.067% of 190,000 active; AID 1326, 2008; in the data active means inhibition above about 40%;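 further: higher value means more JC-1 retained so stronger ABCB1 efflux block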
Target sequence (P08183 whole entry, looked up): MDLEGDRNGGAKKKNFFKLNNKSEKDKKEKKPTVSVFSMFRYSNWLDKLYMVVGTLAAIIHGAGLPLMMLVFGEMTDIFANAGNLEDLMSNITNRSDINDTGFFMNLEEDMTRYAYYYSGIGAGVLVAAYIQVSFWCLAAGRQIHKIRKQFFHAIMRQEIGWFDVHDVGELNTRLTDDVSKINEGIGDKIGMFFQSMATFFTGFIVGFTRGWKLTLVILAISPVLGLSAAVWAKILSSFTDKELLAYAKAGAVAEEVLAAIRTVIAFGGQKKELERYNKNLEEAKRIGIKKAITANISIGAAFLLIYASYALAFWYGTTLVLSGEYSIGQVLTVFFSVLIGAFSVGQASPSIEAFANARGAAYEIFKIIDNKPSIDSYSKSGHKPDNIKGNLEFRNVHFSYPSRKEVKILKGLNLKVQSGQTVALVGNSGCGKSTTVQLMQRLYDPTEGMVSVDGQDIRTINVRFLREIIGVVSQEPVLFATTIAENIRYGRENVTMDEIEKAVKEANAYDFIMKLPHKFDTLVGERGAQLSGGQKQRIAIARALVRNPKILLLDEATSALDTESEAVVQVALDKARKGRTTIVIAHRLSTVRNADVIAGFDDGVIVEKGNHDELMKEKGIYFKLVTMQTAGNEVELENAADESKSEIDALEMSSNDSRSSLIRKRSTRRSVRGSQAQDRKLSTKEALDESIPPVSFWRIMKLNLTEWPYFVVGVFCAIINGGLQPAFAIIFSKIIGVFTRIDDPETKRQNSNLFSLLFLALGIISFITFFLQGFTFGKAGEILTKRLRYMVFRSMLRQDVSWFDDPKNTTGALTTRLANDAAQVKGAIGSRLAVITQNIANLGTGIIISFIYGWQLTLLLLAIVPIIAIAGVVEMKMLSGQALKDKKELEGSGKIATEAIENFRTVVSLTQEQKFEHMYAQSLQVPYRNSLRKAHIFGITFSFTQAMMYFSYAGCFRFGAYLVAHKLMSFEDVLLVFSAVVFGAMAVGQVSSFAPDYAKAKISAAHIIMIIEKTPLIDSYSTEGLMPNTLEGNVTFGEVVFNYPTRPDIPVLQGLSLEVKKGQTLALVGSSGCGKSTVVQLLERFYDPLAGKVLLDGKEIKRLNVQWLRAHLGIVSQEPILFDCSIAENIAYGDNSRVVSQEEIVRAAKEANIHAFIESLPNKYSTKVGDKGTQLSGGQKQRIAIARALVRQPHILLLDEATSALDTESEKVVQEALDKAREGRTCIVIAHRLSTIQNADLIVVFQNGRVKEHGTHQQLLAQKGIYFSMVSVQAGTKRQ
ABCG2 block – ABCG2 efflux pump inhibitors, primary screen, multiplex with ABCB1, IgMXP3 cells, flow cytometry | 0.1% of 190,000 active | Broad substrate specificity ATP-binding cassette transporter ABCG2 (Homo sapiens), Q9UNQ0 | JC-1 efflux | inhibition, % at 6.6 µM;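 active means inhibition above 80%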
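Test system: IgMXP3 (ABCG2) plus far-red-tagged CCRF-Adr (ABCB1) cells / Amount: 3 million cells/mL in well / Reagent: JC-1 transporter substrate / Timing: 10 min compound exposure, 25 °C / Signal: flow cytometry, 530 nm JC-1 signal / Read-out: percent efflux inhibition, scaled nicardipine 100% to DMSO 0% / Benchmarks: nicardipine as high control, DMSO as low control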
ROMK primary – ROMK potassium channel modulators, primary screen, cell-based, thallium flux, MLSMR library; 2% of 130,000 active; AID 1918, 2009; ATP-sensitive inward rectifier potassium channel 1 (Homo sapiens), P48048; B-score at 10 µM; Tet-inducible ROMK, thallium flux fluorescence; actives lie on both sides;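 active means signal ratio slope over the read window, or its plate-corrected B-score, at least 3 SD from the plate mean, either direction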;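 further: B-score of the F/F0 ratio slope over 7 to 12 s after thallium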
PMI act satM6P – human PMI activators, high substrate, primary screen, biochemical, fluorescence intensity, near-saturating mannose 6-phosphate. AID 1216, 2008. Mannose-6-phosphate isomerase (Homo sapiens), P34949. coupled PMI enzyme assay, resazurin fluorescence, 20 min; active compounds read high; 1 = untreated enzyme, 0 = substrate-free blank. 0.34% of 190,000 active. activation factor at 20 µM;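 active means activation factor of 2 or more at 20 µM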
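Test system: human phosphomannose isomerase with PGI, G6PDH, diaphorase coupling enzymes / Doses: 20 µM compound, 1% DMSO / Times: enzyme reaction with compound 20 min at room temperature / Measured by: Diaphorase-driven resazurin-to-resorufin fluorescence, excitation 544, emission 590 nm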
KCC2 mod – KCC2 cotransporter modulators, thallium flux, primary screen, cell-based, HEK293 KCC2, FluoZin-2 fluorescence, MLSMR; KCC2 cells, thallium flux FluoZin-2 fluorescence; B-score of Tl+ flux slope (higher = more flux/activation; lower = inhibition) at 10 µM; 2.2% of 190,000 active;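 active means thallium flux slope and its plate-corrected score both differing from the plate sample mean at a set confidence after two filtering rounds, in either direction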;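 further: slope of fluorescence scaled to starting intensity during 10 to 20 s after thallium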
PMI act – activators of human PMI, primary screen, biochemical, fluorescence intensity, near-Km mannose 6-phosphate. Mannose-6-phosphate isomerase (Homo sapiens), P34949. purified human PMI, coupled resazurin fluorescence, 20 min; active compounds read high; 1 = vehicle control, 0 substrate-free wells. activation factor at 20 µM. 0.005% of 190,000 active;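 active means activation factor of 2 or more at 20 µM, relative to plate controls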
KCC2 secondary – KCC2 modulators in sodium-free buffer, confirmation, cell-based, HEK293 KCC2, thallium flux, secondary assay; 15% of 3,700 active; shares compounds with KCC2 mod; FluoZin2 fluorescence; active compounds read high; AID 1713, 2009; normalised thallium flux (F/F0 slope) at 10 µM;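 active means thallium flux slope above the same plate's solvent-only control mean plus 3 SD; inconclusive means the two replicate wells disagree; inactive means no significant difference from solvent-only control wells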
KCC2 bumet counter – thallium flux persisting under bumetanide in KCC2 cells, confirmation, counter-screen for KCC2 modulator project, cell-based, HEK293 KCC2, FluoZin2, secondary assay 3; HEK293-KCC2 + bumetanide/ouabain; active compounds read high; AID 1714, 2009; shares compounds with KCC2 mod; normalized thallium flux at 10 µM; 49% of 3,700 active;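 active means thallium entry rate above the same plate's blocked-transporter control wells by more than 3 SD; inconclusive means the two repeat wells disagree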;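 further: raw slope of fluorescence over initial fluorescence between 10 and 20 s after thallium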
KCC2 secondary2 – KCC2 modulators without ouabain present, confirmation, cell-based, HEK293 KCC2, thallium flux, FluoZin2, secondary assay 2 | 23% of 3,700 active | shares compounds with KCC2 mod | thallium flux FluoZin2 fluorescence; actives lie on both sides; F/F0 rise rate, 10–20 s post-thallium | normalized thallium flux at 10 µM;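 active means thallium flux slope more than 3 SD above or below the plate's solvent-only control mean, mostly below; inconclusive means the two repeat wells disagreed; inactive means no significant shift from solvent-only controls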
HEK counter1 – thallium flux modulation in parental HEK cells, confirmation, counter-screen for KCC2 modulator project, cell-based, counterscreen 1. HEK293 parental cells, thallium flux FluoZin2, ouabain; baseline-ratio fluorescence slope, 10–20 s after thallium. AID 1716, 2009. thallium flux rate (normalised fluorescence) at 10 µM. 46% of 3,700 active. shares compounds with KCC2 mod;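 active means thallium flux rate significantly above the same plate's solvent-only control wells, beyond their mean plus 3 SD; inconclusive means the two replicate wells gave conflicting results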
KCC2 ouabain – KCC2 inhibitors and activators, ouabain retest, confirmation, HEK-KCC2 cells; shares compounds with KCC2 mod; HEK293-KCC2, thallium flux FluoZin2 fluorescence; bidirectional: low = inhibitor, high = activator; raw Tl+ flux slope (below DMSO = inhibition, above = activation) at 10 µM; 48% of 3,700 active; AID 1717, 2009;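 active means thallium flux slope beyond 3 SD from same-plate DMSO control mean in most replicates, usually higher, sometimes lower; inconclusive means repeat tests gave conflicting results; inactive means no significant difference from controls in most replicates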;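 further: slope of initial-normalized fluorescence between seconds 10 and 20 after thallium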
HEK counter2 – native HEK Tl+ uptake effects, second counter-screen – HEK cells, counterscreen 2, counter-screen for KCC2 modulator project, confirmation | 33% of 3,700 active | thallium flux slope at 10 µM | HEK293 parental, thallium flux FluoZin-2 fluorescence slope | shares compounds with KCC2 mod;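 active means thallium flux slope above the same plate's solvent-control mean plus 3 SD in both duplicate wells; inconclusive means duplicate wells that disagreed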;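 further: run without ouabain in cells lacking the KCC2 cotransporter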
Each line names hits and unclear results; the compound was inactive in the other large screens (follow-up assays come after a bar, where shown).

Cc1ccc(C(=O)NCc2ccco2)cc1Br	none (no result: ROMK primary)
FC(F)(F)C(F)(F)c1nnc2ccc(-n3ccnc3)nn12	none
O=C1CC(N(O)C2CC(=O)N(Cc3ccccc3)C2=O)C(=O)N1Cc1ccccc1 (centres undefined)	none (no result: KCC2 mod) | KCC2 secondary inactive | KCC2 bumet counter inactive | KCC2 secondary2 0.026 | HEK counter1 inactive | KCC2 ouabain inconclusive | HEK counter2 inactive
CC1CCCCC1NC(=O)c1cncc(Br)c1 (centres undefined)	none (no result: ROMK primary)
CCOC(=O)c1ccc(NC(=O)COC(=O)Cc2csc(-c3ccccc3)n2)cc1	KCC2 mod -4.9 (no result: ROMK primary) | KCC2 secondary 0.0061 | KCC2 bumet counter 0.015 | KCC2 secondary2 inconclusive | HEK counter1 0.011 | KCC2 ouabain 0.016 | HEK counter2 inactive
COc1ccc(NC(=O)Cn2c(=O)n(-c3ccc(OC)cc3OC)c(=O)c3c(C)c(C)sc32)cc1	none
Cc1ccc(Cn2nnc3c(=O)n(CC(=O)NCc4ccco4)cnc32)cc1	KCC2 mod -2.94 | KCC2 secondary inactive | KCC2 bumet counter inactive | KCC2 secondary2 inconclusive | HEK counter1 inconclusive | KCC2 ouabain 0.0148 | HEK counter2 inactive
CCOc1cc(OCC)cc(C(=O)NC(=S)Nc2cccc(C(F)(F)F)c2)c1	KCC2 mod 3.34 (no result: ROMK primary) | KCC2 secondary inactive | KCC2 bumet counter 0.0136 | KCC2 secondary2 inactive | HEK counter1 0.0128 | KCC2 ouabain inconclusive | HEK counter2 0.0136
COc1ccccc1NC(=S)NNC(=O)c1c(Cl)c(C)nn1C	none
COc1cccc(/C=N/NC(=O)CSc2cccc3cccnc23)c1	KCC2 mod 28 (no result: ABCB1 inh, ABCG2 block, PMI act satM6P, PMI act) | KCC2 secondary inactive | KCC2 bumet counter 0.03 | KCC2 secondary2 inactive | HEK counter1 inconclusive | KCC2 ouabain 0.03 | HEK counter2 inactive
Cc1nn(-c2ccccc2)nc1C(=O)NNC(=O)c1cccc2ccccc12	KCC2 mod 69 (no result: ABCB1 inh, ABCG2 block, PMI act satM6P, PMI act) | KCC2 secondary 0.024 | KCC2 bumet counter 0.15 | KCC2 secondary2 inactive | HEK counter1 0.075 | KCC2 ouabain 0.1 | HEK counter2 0.024
CCc1ccc(OCC(=O)NNC(=O)CSc2ncnc3sc(C)c(C)c23)cc1	KCC2 mod 4.5 | KCC2 secondary inconclusive | KCC2 bumet counter 0.015 | KCC2 secondary2 inactive | HEK counter1 0.01 | KCC2 ouabain inconclusive | HEK counter2 inactive
Cn1c(SCC(=O)NCCN2C(=O)CSC2=O)nc2ccccc2c1=O	KCC2 mod 6.4 (no result: ROMK primary) | KCC2 secondary inactive | KCC2 bumet counter 0.013 | KCC2 secondary2 inconclusive | HEK counter1 0.012 | KCC2 ouabain inactive | HEK counter2 0.017
COc1ccccc1/C=C/C=N/NC(=O)CCn1nnc2ccccc21	none
CC1CC(C)CN(C(=O)CCCn2c(=S)[nH]c3ccccc3c2=O)C1 (centres undefined)	KCC2 mod 5.4 | KCC2 secondary inactive | KCC2 bumet counter 0.029 | KCC2 secondary2 inactive | HEK counter1 0.011 | KCC2 ouabain inconclusive | HEK counter2 inconclusive
CCCCCNC(=O)c1ccc2c(=O)n(CCCOCC)c(=S)[nH]c2c1	none
CCOc1ccsc1C(=O)OC	none (no result: ABCB1 inh, ABCG2 block, ROMK primary, PMI act satM6P, PMI act)
CCCOc1ccc(NC(=O)CC2C(=O)N(C)C(=S)N2Cc2cccs2)cc1 (centres undefined)	none (no result: ROMK primary)
Cc1cc2c(cc1C)NC(c1nc3ccccc3[nH]1)C1=C(CC(C)(C)CC1=O)N2 (centres undefined)	KCC2 mod -3.8 (no result: ROMK primary) | KCC2 secondary inactive | KCC2 bumet counter inactive | KCC2 secondary2 inactive | HEK counter1 inactive | KCC2 ouabain inactive | HEK counter2 inactive
CCOC(=O)c1nnsc1N	none (no result: ABCB1 inh, ABCG2 block, ROMK primary, PMI act satM6P, PMI act)
C=CCn1c(SCC#N)nc2c(c1=O)C(C)(C)Cc1ccccc1-2	none | KCC2 secondary inactive | KCC2 bumet counter inactive | KCC2 secondary2 inactive | HEK counter1 inconclusive | KCC2 ouabain inactive | HEK counter2 inactive
CCN(CC)CCCN1C(=O)c2oc3ccccc3c(=O)c2C1c1cc(OC)ccc1OC (centres undefined)	none (no result: KCC2 mod)
N#C/C(=C(O)\C=C\c1ccccc1)c1nc2ccccc2[nH]1	KCC2 mod 6.63 (no result: ABCB1 inh, ABCG2 block, ROMK primary, PMI act satM6P, PMI act) | KCC2 secondary inactive | KCC2 bumet counter inactive | KCC2 secondary2 inconclusive | HEK counter1 inactive | KCC2 ouabain inactive | HEK counter2 inactive
Cc1cccc(NC(=O)Nc2ccc(C)c(C)c2)n1	KCC2 mod 5.7 | KCC2 secondary inactive | KCC2 bumet counter inactive | KCC2 secondary2 inactive | HEK counter1 inactive | KCC2 ouabain inactive | HEK counter2 inactive
COc1ccc(Nc2oc(COc3ccc(Cl)cc3)nc2C#N)cc1	none (no result: ROMK primary, KCC2 mod)
